Reference: PubChem BioAssay
Results filed as inconclusive are left out.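 How the source made its calls, unless noted: active means inhibition over a set limit, the all-compound mean plus 3 SD, in both replicate runs; inconclusive means over that limit in just one replicate run; inactive means at or under that limit in both runs.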

Experiments:
[1] = S. cerevisiae growth inhibition in permissive medium (OD615), pilot counter-assay for S. cerevisiae lifespan shortening project, permissive growth control (AID 705;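 active means growth inhibition above 25% in both replicates, a cutoff set 3 SD above the mean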); details: OD615, 24 h, at 10 µM, hits give high values
In short: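 System: Engineered DeaD yeast | Buffer or medium: SC raffinose/galactose permissive medium | Incubation: Cells pre-grown 4 h, then 24 h compound exposure, 30 °C humidified | Measured by: Absorbance (optical density) at 615 nm | Read-out: Reduction in yeast growth (OD615)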

[2] = S. cerevisiae growth inhibition in restrictive medium, OD615, pilot screen, restrictive growth control, yeast lifespan reduction project (AID 706;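 active means growth inhibition above a set limit, 3 SD over mean compound inhibition, in both replicates, cut at about 43% in these data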;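 further: modified DeaD lifespan yeast strain shifted to restrictive glucose medium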); details: OD615, 48 h, at 10 µM, hits give high values
In short: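 Material: modified S. cerevisiae; Medium: glucose-based CSMM-D restrictive medium; Compound dosing: one concentration, 10 µM final, 0.25% DMSO; Incubation: 48 h compound exposure at 30 °C; Measured by: OD615.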

[3] = doxorubicin toxicity protection in MRP-1 cells – H69AR cells, CellTiter-Glo, duplicate, MRP-1 activator project, pilot screen (AID 807;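 active means viability increase at or above a cutoff of the median across tested compounds plus 3 SD, cut at about 8.5% in these data, passing the limit was not always enough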;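 further: compound pretreatment 18-22 h then 72 h combined with doxorubicin; 0% = doxorubicin alone and 100% = vehicle without doxorubicin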); details: H69AR viability with doxorubicin, CellTiter-Glo luminescence; at 10 µM; hits give high values
[4] = viability of HCT116 without oncogenic beta-catenin – human colon tumor cells, pilot screen (AID 823;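 active means cell viability at or below a set limit in both duplicate runs, the limit being the all-compound median minus 4 SD, cut at about 23% in these data, passing the limit was not always enough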;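 further: 0% = wells killed by 20 µM Hyamine and 100% = untreated DMSO cell wells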); details: HCT116 beta-catenin knockout viability, CellTiter-Glo, 60 h; at 10 µM; hits give low values
[5] = viability of PTEN-null HCT116 cells – cell-based, HCT116 clonal line, CellTiter-Glo, pilot screen (AID 824;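 active means viability at or below 27.92% in each of two runs, the all-compound median minus 4 SD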;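 further: 0% = 20 µM Hyamine control and 100% = vehicle cell control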); details: HCT116 PTEN-deleted viability, 60 h, at 10 µM, hits give low values
[6] = RAM pathway blockade in budding yeast – dse1pr::URA3 reporter, 5-FOA selection, pilot screen (AID 869);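 further: 0% = DMSO wells with no growth and 100% = 10 µM 1-NA-PP1 with full growth; RAM network block rescues cells from 5-FOA so hits raise OD615 growth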; details: S. cerevisiae dse1pr::URA3 5-FOA growth, OD615, 2 d; at 10 µM; hits give high values; strain carries analog-sensitive mutant Cbk1 kinase
[7] = RAM signaling pathway blockade in yeast – S. cerevisiae, Pdr1DBD-CYC8 efflux-inhibited sensitized strain, primary screen (AID 1298;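 active means RAM network inhibition above 8.4% in each of two replicates, 3 SD over the compound average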;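 further: 0% = DMSO untreated cells without growth and 100% = 10 µM 1-NA-PP1 full growth; higher means more yeast growth rescued from 5-FOA killing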); details: S. cerevisiae cbk1-as DSE1-URA3 strain, 5-FOA growth OD615, 2 d; at 50 µM; hits give high values

Cc1cc(C)cc(NC(=O)CSc2nnc(-c3ccccc3)n2N)c1
inactive: growth inhibition [1] 5.25% | growth inhibition [2] 7.08% | viability increase [3] -3.11% | viability [4] 98.1% | viability [5] 97.1% | inhibition [6] 2.74% | RAM network inhibition [7] 4.66%

CCn1c(C)nc2cc(S(=O)(=O)N3CCCC3)ccc21
inactive: growth inhibition [1] -1.56% | growth inhibition [2] 11.8% | viability increase [3] -1.11% | viability [4] 94.3% | viability [5] 88.6% | inhibition [6] 0.805% | RAM network inhibition [7] 2.71%

COc1cc2c(cc1OC)C(C(=O)Nc1ccc3c(c1)OCCO3)C(c1cccnc1)N(C)C2=O (stereo not given)
inactive: growth inhibition [1] -4.64% | growth inhibition [2] -22.9% | viability increase [3] -6.9% | viability [4] 85.6% | viability [5] 87.9% | inhibition [6] 1.38% | RAM network inhibition [7] -0.57%

CC(=O)c1c(NC(=O)C(C)C)nc(C)nc1-c1ccccc1
inactive: growth inhibition [1] -6.5% | growth inhibition [2] -8.2% | viability increase [3] -0.66% | viability [4] 98.4% | viability [5] 100% | inhibition [6] 1.69% | RAM network inhibition [7] -0.83%

CC1(C)CC(=O)c2c(Cc3ccccc3)n[nH]c2C1
inactive: growth inhibition [1] 0.375% | growth inhibition [2] -8.27% | viability increase [3] -1.7% | viability [4] 98.3% | viability [5] 90.5% | inhibition [6] 2.2% | RAM network inhibition [7] -0.11%

c1nc2nc3c(c(N4CCOCC4)n2n1)CCCC3
inactive: growth inhibition [1] -6.33% | growth inhibition [2] 11.4% | viability increase [3] -1.47% | viability [4] 103% | viability [5] 99.7% | inhibition [6] 0.645% | RAM network inhibition [7] 0.44%

CCN1CCN(C(=O)C2CCN(Cc3nc(-c4cccc(Cl)c4)oc3C)CC2)CC1
inactive: growth inhibition [1] -1.82% | growth inhibition [2] -14.3% | viability increase [3] -4.04% | viability [4] 69% | viability [5] 72.4% | inhibition [6] 0.9% | RAM network inhibition [7] 1.16%

CCCCN(C(=O)NC(=O)C1=C(N2CCOCC2)/C(=C/c2ccccc2)CC1)S(C)(=O)=O
inactive: growth inhibition [1] -2.54% | growth inhibition [2] -6.07% | viability increase [3] -2.95% | viability [4] 86.1% | viability [5] 89.8% | inhibition [6] 0.17% | RAM network inhibition [7] -0.73%

CC(CC1C(C#N)=C(N)OC2=C1C(=O)CCC2)c1ccccc1 (stereo not given)
inactive: growth inhibition [1] -23.1% | growth inhibition [2] -13.3% | viability increase [3] -1.89% | viability [4] 98.6% | viability [5] 99.3% | inhibition [6] 0.91% | RAM network inhibition [7] 5.88%

CC(=O)Cc1nsc(NC(=O)C2Cc3ccccc3C(=O)O2)n1 (stereo not given)
inactive: growth inhibition [1] -15.5% | growth inhibition [2] -1.69% | viability increase [3] -1.57% | viability [4] 102% | viability [5] 100% | inhibition [6] 0.45% | RAM network inhibition [7] 6.74%

Cc1ccc(C)c(NC(=O)CS(=O)(=O)c2c[nH]c3ccccc23)c1
inactive: growth inhibition [1] -9.01% | growth inhibition [2] -31.9% | viability increase [3] -2.95% | viability [4] 96.5% | viability [5] 93.5% | inhibition [6] 2.13% | RAM network inhibition [7] -0.27%

COc1cc2[nH]c(=O)n(CCCCCC(=O)NCCCN3CCC(C)CC3)c(=O)c2cc1OC
inactive: growth inhibition [1] -13.8% | growth inhibition [2] -6.3% | viability increase [3] -0.8% | viability [4] 93.8% | viability [5] 101% | inhibition [6] 1.68% | RAM network inhibition [7] 2.66%

Cn1c(=O)c2c(nc(CN3CCOCC3)n2CCc2ccccc2)n(C)c1=O
inactive: growth inhibition [1] -8.53% | growth inhibition [2] -15.8% | viability increase [3] 3.73% | viability [4] 95% | viability [5] 94.7% | inhibition [6] 1.48% | RAM network inhibition [7] 0.56%

NC(=O)c1cccc(S(=O)(=O)N2CC(c3ccccc3)CC2=O)c1 (stereo not given)
inactive: growth inhibition [1] -15.8% | growth inhibition [2] -15% | viability increase [3] -1.11% | viability [4] 99.5% | viability [5] 96.1% | inhibition [6] 0.075% | RAM network inhibition [7] -0.76%

O=C(O)c1c(F)c(F)c(F)c(F)c1-c1ccc(Cl)cc1
inactive: growth inhibition [1] -20% | growth inhibition [2] -19.6% | viability increase [3] -1.76% | viability [4] 98.9% | viability [5] 98.9% | inhibition [6] -0.105% | RAM network inhibition [7] 5.79%

CCOC(=O)c1nn(-c2ccc3c(c2)CCN3C(C)=O)cc1O
inactive: growth inhibition [1] -3.56% | growth inhibition [2] -5.95% | viability increase [3] -1.4% | viability [4] 101% | viability [5] 92.7% | inhibition [6] 0.375% | RAM network inhibition [7] 3.05%

O=C(Nc1ccc(S(=O)(=O)N2CCCC2)cc1)C1COc2ccccc2O1 (stereo not given)
inactive: growth inhibition [1] -10.9% | growth inhibition [2] -15.6% | viability increase [3] 0.84% | viability [4] 97.8% | viability [5] 83% | inhibition [6] 1.24% | RAM network inhibition [7] 5.44%

N#CCCN1CCN(S(=O)(=O)c2ccc(S(=O)(=O)N3CCCCCC3)cc2)CC1
inactive: growth inhibition [1] 1.57% | growth inhibition [2] -16.9% | viability increase [3] -2.09% | viability [4] 97.4% | viability [5] 94.3% | inhibition [6] 0.525% | RAM network inhibition [7] 11.9%

CC(=O)N1CCC(N(CCN2CCOCC2)C(=O)Nc2ccc(Cl)c(Cl)c2)CC1
inactive: growth inhibition [1] -8.97% | growth inhibition [2] -0.8% | viability increase [3] -1.49% | viability [4] 97% | viability [5] 95.6% | inhibition [6] 2.5% | RAM network inhibition [7] 1.45%

C=CC1C(N2CCOCC2)C(C)(C)S1(=O)=O (stereo not given)
inactive: growth inhibition [1] 4.78% | growth inhibition [2] 5.46% | viability increase [3] -1.46% | viability [4] 102% | viability [5] 101% | inhibition [6] 1.38% | RAM network inhibition [7] -0.28%

COc1ccc2nc(NC(=O)C3COc4ccccc4O3)sc2c1 (stereo not given)
inactive: growth inhibition [1] -5.73% | growth inhibition [2] -9.21% | viability increase [3] 2.25% | viability [4] 100% | viability [5] 91.7% | inhibition [6] 2.08% | RAM network inhibition [7] 2.86%

O=C(NCC1CCCO1)c1ccc2c(c1)N(Cc1ccccc1)C(=O)CS2=O (stereo not given)
inactive: growth inhibition [1] -1.31% | growth inhibition [2] 8.91% | viability increase [3] -0.66% | viability [4] 91.2% | viability [5] 88.3% | inhibition [6] 1.06% | RAM network inhibition [7] 0.78%

Cc1ccc(C)c2[nH]c(=O)c(CCNC(=O)CC(C)C)cc12
inactive: growth inhibition [1] -2.83% | growth inhibition [2] -10.7% | viability increase [3] -1.74% | viability [4] 103% | viability [5] 108% | inhibition [6] 1.75% | RAM network inhibition [7] 8.88%

Cc1ccc(-c2ccc(CCC(=O)O)n2C(C)C)cc1
inactive: growth inhibition [1] 3.3% | growth inhibition [2] -1.55% | viability increase [3] -1.75% | viability [4] 94.7% | viability [5] 101% | inhibition [6] 2.1% | RAM network inhibition [7] 4.37%

CCOC(=O)Cn1c(CN2CCc3ccccc3C2)nc2c1c(=O)n(C)c(=O)n2C
inactive: growth inhibition [1] -7.72% | growth inhibition [2] 1.89% | viability increase [3] -0.76% | viability [4] 84.5% | viability [5] 86.1% | inhibition [6] -0.39% | RAM network inhibition [7] 4.64%

Cn1c(C(=O)NCCN2CCN(Cc3ccccc3)CC2)cc2c(=O)n(C)c3ccccc3c21
inactive: growth inhibition [1] -0.4% | growth inhibition [2] 5.33% | viability increase [3] -6.61% | viability [4] 78.5% | viability [5] 79% | inhibition [6] -0.115% | RAM network inhibition [7] 2.19%

Clc1cc(NCc2cccs2)ccc1N1CCOCC1
inactive: growth inhibition [1] -13.5% | growth inhibition [2] -6.34% | viability increase [3] -3.46% | viability [4] 78.9% | viability [5] 92% | inhibition [6] 1.17% | RAM network inhibition [7] 4.21%

CCOCCCNC(=O)Cn1nc(-c2ccccc2)ccc1=O
inactive: growth inhibition [1] -19.8% | growth inhibition [2] -7.81% | viability increase [3] 1.86% | viability [4] 105% | viability [5] 91.7% | inhibition [6] 0.165% | RAM network inhibition [7] -0.58%

O=C(Cn1ncc2c(=O)oc3ccccc3c21)N1CCc2ccccc2C1
inactive: growth inhibition [1] -12.5% | growth inhibition [2] -12.7% | viability increase [3] -1.69% | viability [4] 103% | viability [5] 94.7% | inhibition [6] 0.645% | RAM network inhibition [7] -0.07%

CCOC(=O)CSc1nc2c(c(=O)n1-c1ccc(OC)cc1)SCC2
inactive: growth inhibition [1] -4.98% | growth inhibition [2] -0.425% | viability increase [3] 0.37% | viability [4] 99.5% | viability [5] 98.6% | inhibition [6] 1.04% | RAM network inhibition [7] 7.6%

CC(C)NC(=O)C1(O)c2ccccc2NC(=O)N1c1ccc(Cl)c(Cl)c1 (stereo not given)
inactive: growth inhibition [1] -5.92% | growth inhibition [2] -12.9% | viability increase [3] -2.69% | viability [4] 89.6% | viability [5] 93.9% | inhibition [6] 0.375% | RAM network inhibition [7] 2.53%

CC(C)Sc1nnc(NC(=O)C2CC2)s1
inactive: growth inhibition [1] -12.6% | growth inhibition [2] -3.5% | viability increase [3] -0.09% | viability [4] 98.1% | viability [5] 102% | inhibition [6] 1.93% | RAM network inhibition [7] 3.62%

COC(=O)CN(n1cnnc1)S(=O)(=O)c1ccccc1
inactive: growth inhibition [1] -9.75% | growth inhibition [2] -4.21% | viability increase [3] -0.13% | viability [4] 99% | viability [5] 96.9% | inhibition [6] 1.23% | RAM network inhibition [7] -0.62%

CC1(C)CC(=O)C=C(NCCN2CCN(C(=O)Nc3ccc(Cl)c(Cl)c3)CC2)C1
inactive: growth inhibition [1] 13.1% | growth inhibition [2] 8.88% | viability increase [3] -3.81% | viability [4] 94.8% | viability [5] 90.1% | inhibition [6] -0.235% | RAM network inhibition [7] 3.08%

O=c1cc(CO)oc(C(Nc2ccccn2)c2ccccc2F)c1O (stereo not given)
inactive: growth inhibition [1] -10.6% | growth inhibition [2] -4.86% | viability increase [3] -5.64% | viability [4] 106% | viability [5] 93.3% | inhibition [6] 0.95% | RAM network inhibition [7] 2.91%
